Experimental data from ChEMBL document CHEMBL1126667, “CCK-B agonist or antagonist activities of structurally hindered and peptidase-resistant Boc-CCK4 derivatives” (J Med Chem, 1993).
Non-standard residues stand in square brackets, D forms with d. Residues, ends and D or L forms follow the SMILES beside them. *: point of attachment. NMe1Nal = CN[C@@H](Cc1cccc2ccccc12)C(=O)O; NMeW = CN[C@@H](Cc1c[nH]c2ccccc12)C(=O)O; 1Nal = N[C@@H](Cc1cccc2ccccc12)C(=O)O; 2Nal = N[C@@H](Cc1ccc2ccccc2c1)C(=O)O; Chg = N[C@H](C(=O)O)C1CCCCC1; Phg = N[C@H](C(=O)O)c1ccccc1; Nle = CCCC[C@H](N)C(=O)O; OtBu = CC(C)(C)O*

The molecules below were run against T1, Cholecystokinin receptor type A (Cavia porcellus, UniProt Q63931) (assay: Affinity of compound on binding of [3H]pCCK-8 to the cholecystokinin type A receptor in guinea pig pancreatic membrane).
T1 sequence (Q63931 whole entry): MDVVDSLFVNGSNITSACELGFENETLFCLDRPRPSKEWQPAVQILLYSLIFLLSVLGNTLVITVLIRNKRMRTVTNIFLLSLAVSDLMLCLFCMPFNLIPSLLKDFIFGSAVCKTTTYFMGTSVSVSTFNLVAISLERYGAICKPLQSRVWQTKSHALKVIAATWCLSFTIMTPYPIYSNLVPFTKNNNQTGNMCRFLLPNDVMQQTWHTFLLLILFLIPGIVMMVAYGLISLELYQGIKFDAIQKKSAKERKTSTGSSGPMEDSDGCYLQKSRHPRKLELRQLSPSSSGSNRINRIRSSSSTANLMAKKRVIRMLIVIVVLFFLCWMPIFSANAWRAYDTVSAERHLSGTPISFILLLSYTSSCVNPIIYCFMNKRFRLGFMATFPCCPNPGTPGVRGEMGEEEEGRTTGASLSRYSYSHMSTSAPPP
Assay type: cell membranes
How it was run: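 Competition binding on guinea pig pancreatic membranes (0.2 mg protein/mL) using [3H]pCCK8 at 0.2 nM. Nonspecific binding defined with 1 μM CCK8. Reaction stopped by filtration over BSA-precoated GF/B filters and counted. KI derived by Cheng-Prusoff.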

Ki [µM] | Structure (SMILES)
3.2 | CN(C(=O)[C@H](Cc1ccccc1)NC(=O)[C@H](CC(=O)O)NC(=O)[C@@H](N)Cc1ccccc1)[C@@H](Cc1c[nH]c2ccccc12)C(=O)OC(C)(C)C
8 | CN(C(=O)[C@H](Cc1ccccc1)NC(=O)[C@H](CC(=O)O)NC(=O)[C@@H](N)Cc1ccccc1)[C@H](Cc1c[nH]c2ccccc12)C(=O)OC(C)(C)C
2.1 | CN(C(=O)[C@@H](NC(=O)[C@H](CC(=O)O)NC(=O)[C@@H](N)Cc1cccc2ccccc12)C1CCCCC1)[C@@H](Cc1c[nH]c2ccccc12)C(=O)OC(C)(C)C (H-[1Nal]D[Chg][NMeW]-OtBu)

What follows are molecules tested against T2, Gastrin/cholecystokinin type B receptor (Rattus norvegicus, UniProt P30553) (assay: Affinity of compound on binding of [3H]pCCK-8 to the cholecystokinin type B receptor in rat brain membrane).
T2 sequence (P30553 whole entry): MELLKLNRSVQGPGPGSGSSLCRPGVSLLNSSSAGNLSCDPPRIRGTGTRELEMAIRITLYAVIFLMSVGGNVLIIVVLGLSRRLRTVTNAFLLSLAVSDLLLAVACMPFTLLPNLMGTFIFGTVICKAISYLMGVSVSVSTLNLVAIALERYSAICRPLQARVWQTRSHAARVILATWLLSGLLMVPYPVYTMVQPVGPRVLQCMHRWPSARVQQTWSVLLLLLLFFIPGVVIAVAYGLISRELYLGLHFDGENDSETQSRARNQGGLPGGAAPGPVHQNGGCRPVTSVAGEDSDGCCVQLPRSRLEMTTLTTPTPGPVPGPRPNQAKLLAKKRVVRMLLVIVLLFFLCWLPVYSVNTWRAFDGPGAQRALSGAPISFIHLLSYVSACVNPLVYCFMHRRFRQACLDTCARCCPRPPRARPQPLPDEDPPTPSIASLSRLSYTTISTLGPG
Assay type: cell membranes
How it was run: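 Brain membranes (0.6 mg protein/mL; rat or guinea pig) incubated with 0.2 nM [3H]pCCK8 in 50 mM Tris-HCl pH 7.4, 5 mM MgCl2, 0.2 mg/mL bacitracin, 60 min at 25 °C. Filtered on BSA-precoated GF/B filters and counted. KI by Cheng-Prusoff; mean ± SEM of three experiments, each in triplicate.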

Ki [µM] | Structure (SMILES)
0.051 | CN(C)[C@@H](Cc1cccc2ccccc12)C(=O)N[C@@H](CC(=O)O)C(=O)N[C@H](C(=O)N[C@@H](Cc1c[nH]c2ccccc12)C(=O)OC(C)(C)C)c1ccccc1

These molecules were tested against T1, Cholecystokinin receptor type A (assay: Displacement of [3H]-pCCK-8 from cholecystokinin-A receptor in guinea pig pancreatic membrane).
Assay type: cell membranes
How it was run: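 Competition binding on guinea pig pancreatic membranes (0.2 mg protein/mL) using [3H]pCCK8 at 0.2 nM. Reaction stopped by filtration over BSA-precoated GF/B filters and counted. KI derived by Cheng-Prusoff.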

Structure (SMILES) | Ki [µM]
CCCC[C@H](NC(=O)[C@H](CC(=O)O)NC(=O)[C@H](Cc1cccc2ccccc12)N(C)C)C(=O)N(C)[C@@H](Cc1c[nH]c2ccccc12)C(=O)OC(C)(C)C | 0.52
CCCC[C@H](NC(=O)[C@H](CC(=O)O)NC(=O)[C@@H](N)Cc1ccccc1)C(=O)N(C)[C@@H](Cc1c[nH]c2ccccc12)C(=O)OC(C)(C)C (H-FD[Nle][NMeW]-OtBu) | > 5
CN(C(=O)[C@H](Cc1ccccc1)NC(=O)[C@H](CC(=O)O)NC(=O)[C@@H](N)Cc1cccc2ccccc12)[C@@H](Cc1c[nH]c2ccccc12)C(=O)OC(C)(C)C (H-[1Nal]DF[NMeW]-OtBu) | 3.5
CN(C(=O)[C@@H](NC(=O)[C@H](CC(=O)O)NC(=O)[C@@H](N)Cc1cccc2ccccc12)c1ccccc1)[C@@H](Cc1c[nH]c2ccccc12)C(=O)OC(C)(C)C (H-[1Nal]D[Phg][NMeW]-OtBu) | 0.83
CCCC[C@H](NC(=O)[C@H](CC(=O)O)NC(=O)[C@@H](N)Cc1ccc2ccccc2c1)C(=O)N(C)[C@@H](Cc1c[nH]c2ccccc12)C(=O)OC(C)(C)C (H-[2Nal]D[Nle][NMeW]-OtBu) | 4.2
CCCC[C@H](NC(=O)[C@H](CC(=O)O)NC(=O)[C@H](Cc1cccc2ccccc12)NC)C(=O)N(C)[C@@H](Cc1c[nH]c2ccccc12)C(=O)OC(C)(C)C (H-[NMe1Nal]D[Nle][NMeW]-OtBu) | 1.2
CCCC[C@H](NC(=O)[C@H](CC(=O)O)NC(=O)[C@@H](N)Cc1ccccc1)C(=O)N[C@H](Cc1c[nH]c2ccccc12)C(=O)OC(C)(C)C (stereo in doubt; 13) | 1.1

Second part, the molecule after the results:

Ki [µM] | Structure (SMILES)
1.2 | CCCC[C@H](NC(=O)[C@H](CC(=O)O)NC(=O)[C@@H](N)Cc1cccc2ccccc12)C(=O)N(C)[C@@H](Cc1c[nH]c2ccccc12)C(=O)OC(C)(C)C
5.4 | CN(C)[C@@H](Cc1cccc2ccccc12)C(=O)N[C@@H](CC(=O)O)C(=O)N[C@H](C(=O)N[C@@H](Cc1c[nH]c2ccccc12)C(=O)OC(C)(C)C)C1CCCCC1
1 | CN(C)[C@@H](Cc1cccc2ccccc12)C(=O)N[C@@H](CC(=O)O)C(=O)N[C@H](C(=O)N[C@@H](Cc1c[nH]c2ccccc12)C(=O)OC(C)(C)C)c1ccccc1
6.3 | CCCC[C@H](NC(=O)[C@H](CC(=O)O)NC(=O)[C@@H](N)Cc1cccc2ccccc12)C(=O)N(C)[C@H](Cc1c[nH]c2ccccc12)C(=O)OC(C)(C)C
2.4 | CC(C)(C)OC(=O)[C@H](Cc1c[nH]c2ccccc12)NC(=O)[C@H](Cc1ccccc1)NC(=O)[C@H](CC(=O)O)NC(=O)[C@@H](N)Cc1cccc2ccccc12 (H-[1Nal]DFW-OtBu)
1.4 | CC(C)(C)OC(=O)[C@H](Cc1c[nH]c2ccccc12)NC(=O)[C@@H](NC(=O)[C@H](CC(=O)O)NC(=O)[C@@H](N)Cc1cccc2ccccc12)C1CCCCC1 (H-[1Nal]D[Chg]W-OtBu)
0.99 | CC(C)(C)OC(=O)[C@H](Cc1c[nH]c2ccccc12)NC(=O)[C@@H](NC(=O)[C@H](CC(=O)O)NC(=O)[C@@H](N)Cc1cccc2ccccc12)c1ccccc1 (H-[1Nal]D[Phg]W-OtBu)
